{"source": "paper PMC3991427", "about": "(Angewandte Chemie (International ed. in English), 2014)", "test_system": "MCF-7 breast cancer cells", "assay_type": "cell-based", "conditions": "broad compound screen at 10 μM, compared with (+)-21", "summary_of_the_method": "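Single-concentration screen: each test compound at 10 μM, run in parallel against MCF-7 breast cancer cells and non-tumorigenic MCF-10A breast cells. The assay is proliferation-based, and the read-out is relative cell number after treatment, expressed as a percentage. Selectivity is judged by comparing the MCF-7 response with the MCF-10A response.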"}
{"compound": "c1ccc2sccc2c1", "note": "[compound 29, benzothiophene]", "values": [{"measurement": "inhibition of cell proliferation / cell growth (in words)", "result": "did not inhibit cell growth"}]}
{"compound": "c1ccsc1", "note": "[compound 28, thiophene]", "values": [{"measurement": "inhibition of cell proliferation / cell growth (in words)", "result": "did not inhibit cell growth"}]}
